Screening data (PubChem)
Ecoli WT expand: growth inhibitors of E. coli BW25113 wild type. OD600 absorbance. growth inhibition, % at 100 µM. 0.15% of 98,000 active;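 active = growth inhibition above about 50% at one test dose, limit read from the data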;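 note: growth measured after 20 h incubation at 37 °C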
PostGolgi ctrl: growth of the yeast control strain, post-Golgi counter-screen; efflux-deficient yeast background strain, growth absorbance A615, 16 h; inhibition, % at 10 µM; 5% of 98,000 active
Calb biofilm kill: kills Candida albicans biofilms; C. albicans biofilm + clotrimazole, Alamar Blue; inhibition, % at 6 µM; 0.14% of 85,000 active;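 active = inhibition above 20%; inactive = inhibition below 20%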;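 note: preformed 24 hr biofilms exposed to compound for 48 hr; 0% = biofilm without compound and 100% = blank killed by clotrimazole plus chlorhexidine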
PostGolgi yeast: growth inhibition of a yeast mutant, post-Golgi transport screen. 0.9% of 98,000 active. AID 739. post-Golgi transport phenotypic cell assay. inhibition, % at 10 µM;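 note: yeast cells grown in 1536-well plates; yeast grown about 18 h at 30C before absorbance read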
Pyk2 oligo antag: antagonists of human Pyk2 oligomerization | Q293 cells, Pyk2 FERM NanoBiT luminescence; hits give low values | z-score (the deposit names both 25 µM and 10 µM) | 0.83% of 99,000 active | AID 1347419;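 active = Z-score of -3 or lower, scaled per plate to the spread of control and sample wells; inactive = z-score above -3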;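 note: negative z-score means lost luminescence so less FERM oligomerization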
Target sequence (Q14289 whole entry, looked up): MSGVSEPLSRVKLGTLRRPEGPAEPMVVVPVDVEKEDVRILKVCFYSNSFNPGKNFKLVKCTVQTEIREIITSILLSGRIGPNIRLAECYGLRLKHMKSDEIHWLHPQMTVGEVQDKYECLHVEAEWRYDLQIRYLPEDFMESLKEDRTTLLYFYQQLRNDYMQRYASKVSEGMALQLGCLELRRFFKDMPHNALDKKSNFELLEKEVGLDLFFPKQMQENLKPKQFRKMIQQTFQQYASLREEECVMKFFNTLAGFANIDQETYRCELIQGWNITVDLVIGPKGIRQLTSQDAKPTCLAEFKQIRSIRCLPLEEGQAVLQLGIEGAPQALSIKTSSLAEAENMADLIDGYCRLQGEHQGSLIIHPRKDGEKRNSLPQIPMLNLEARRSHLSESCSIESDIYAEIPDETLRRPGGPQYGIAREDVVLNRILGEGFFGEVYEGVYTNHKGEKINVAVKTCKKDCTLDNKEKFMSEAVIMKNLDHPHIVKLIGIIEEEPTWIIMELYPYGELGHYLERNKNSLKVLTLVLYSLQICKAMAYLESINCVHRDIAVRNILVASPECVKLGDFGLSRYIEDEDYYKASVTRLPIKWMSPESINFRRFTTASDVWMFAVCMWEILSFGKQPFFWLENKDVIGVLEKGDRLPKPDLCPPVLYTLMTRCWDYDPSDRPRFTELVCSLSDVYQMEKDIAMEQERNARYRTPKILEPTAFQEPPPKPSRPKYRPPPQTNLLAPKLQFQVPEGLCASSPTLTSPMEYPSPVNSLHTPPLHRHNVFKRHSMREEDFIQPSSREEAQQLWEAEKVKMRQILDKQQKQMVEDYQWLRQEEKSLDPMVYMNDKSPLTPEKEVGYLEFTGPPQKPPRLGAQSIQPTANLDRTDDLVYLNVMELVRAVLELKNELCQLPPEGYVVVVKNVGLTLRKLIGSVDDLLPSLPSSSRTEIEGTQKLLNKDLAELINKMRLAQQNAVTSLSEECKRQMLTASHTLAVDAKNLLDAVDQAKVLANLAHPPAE
tolC growth inh: growth inhibitors of E. coli BW25113 tolC mutant; OD615; AID 573; growth inhibition, % at 10 µM (by protocol); 2.2% of 65,000 active;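 active = growth inhibition at or above a cutoff equal to the mean over every tested compound plus 3 SD, cut at about 60% in these data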;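 note: growth measured after 20 h incubation at 37 °C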
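Test system: tolC-deleted E. coli BW25113 | Medium: LB with kanamycin 50 µg/mL | Compound dosing: Single concentration, 10 µM final per compound | Schedule: 37 °C, 20 h exposure | Measured by: OD at 615 nm | Evaluation: Percent growth inhibition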
* hit, by the source's call; x = not tested or not shown. The list is not random: actives were taken first. Their share in the collection is about 6.5%. Cut-off read from the data, not from the text of the source, unless noted: active = inhibition above about 30%; inactive = the rest.

SMILES | Ecoli WT expand | PostGolgi ctrl | Calb biofilm kill | PostGolgi yeast | Pyk2 oligo antag | tolC growth inh
COc1ccc(Cl)cc1CN1CCN(c2nc(C)cc(C)c2C#N)CC1 | 1 | 13 | x | -14 | -1.7 | 97*
C=CCSc1nnc(-c2cc(Br)ccc2N)c(=O)[nH]1 | -10 | 4 | 4 | 7 | x | 12
CCN(CC)c1ccc(C2NCC(c3ccc([N+](=O)[O-])cc3)O2)cc1 (stereo not drawn) | x | x | 6 | x | -3.2* | x
O=C(Nc1ccccc1C(=O)OCC(=O)N1CCc2ccccc2C1)c1ccco1 | -24 | 32* | 0 | 1 | -1 | 34
Cc1oc(C(C)(C)C)cc1C(=O)Nc1ccc2c(c1)OCCO2 | 1 | 15 | 8 | 1 | -0.22 | 80*
CCOC(=O)C1=C(O)/C(=C\c2ccc(CNC(=O)C(=O)Nc3ccc(C)c(C)c3)o2)N=C1C | 0 | 11 | 69* | 1 | x | x
CCOC(=O)c1ccccc1NC(=O)c1nc2nccc(C)n2n1 | 0 | 40* | 7 | 3 | 0.26 | x
Cc1ccc(NC(=O)c2nnn(-c3cc(C)cc(C)c3)c2N)cc1 | -10 | 5 | -5 | -10 | -1.9 | 67*
COc1ccc(-n2c(Cn3c(=O)sc4ccccc43)nnc2SCC(=O)N2CCOCC2)cc1 | 3 | -7 | 5 | 2 | x | -10
CC1CC(C)CN(Cc2nc(N)nc(Nc3ccc4ccccc4c3)n2)C1 (stereo not drawn) | 14 | 0 | 1 | -1 | 2.5 | 22
CC1CN(C2CCN(S(=O)(=O)c3ccc(F)cc3)CC2)CC(C)O1 (stereo not drawn) | -1 | 30* | 2 | 48* | 0.14 | x
CCN1CCN(Cc2ccc(NC(=O)Nc3ccccc3Cl)cc2)CC1 | 7 | 4 | 10 | 0 | x | -13
CCn1c(NC(=O)c2ccc(COc3ccc(C)cc3[N+](=O)[O-])o2)nc2ccccc21 | 0 | 16 | x | 0 | -0.88 | x
O=C(Nc1ccc(O)cc1)c1ccc(C(=O)c2ccccc2)o1 | -4 | 0 | 8 | 3 | -3.2* | -3
Cn1c2ccc(F)cc2c2ncn(CCN3CCOCC3)c(=O)c21 | 3 | 20 | 9 | 33* | 0.19 | -7
Cc1c(NS(=O)(=O)c2ccc3c(c2)c(=O)n(C)c(=O)n3C)c(=O)n(-c2ccccc2)n1C | -2 | 9 | 3 | 16 | 0.76 | -10
Cc1c(C(=O)N2CCCCC2)nnn1-c1nonc1N | 0 | 0 | 5 | -9 | -0.14 | x
COc1cccc(-n2c(CN3CCN(c4ccccc4)CC3)nc3ccc([N+](=O)[O-])cc3c2=O)c1 | x | x | x | x | -2.5 | x
CCCN1C(=O)/C(=C2\SC(N3CCCCC3)=NC2=O)c2ccccc21 | -8 | 39* | 2 | 3 | -2.3 | 13
Cc1ccc(Nc2nc3c(c(=O)[nH]2)CCCC3)cc1 | x | x | 2 | x | -0.02 | x
CCCCSc1ccc(NC(=O)c2cccnc2)cc1 | 2 | 21 | 6 | 0 | 0.16 | x
O=C(c1n[nH]c(=O)c2ccccc12)N1CCN(c2ccccc2Cl)CC1 | -5 | 50* | 2 | -2 | 0.06 | 7
CCOC(=O)c1ccccc1NS(=O)(=O)c1ccccc1 | 5 | 37* | 2 | -3 | -1.4 | 33
COc1cc(/C=C/c2cc(OC(C)=O)c3ccccc3n2)c(OC(C)=O)c([N+](=O)[O-])c1 | -8 | -3 | -1 | -5 | -1.6 | x
Cc1cc(C)c(C#N)c(N2CCN(CCOc3ccc(Cl)cc3)CC2)n1 | 7 | 32* | -4 | 2 | -1.6 | 100*
SMILES | Ecoli WT expand | PostGolgi ctrl | Calb biofilm kill | PostGolgi yeast | Pyk2 oligo antag | tolC growth inh
O=C(Nc1ccc(S(=O)(=O)N2CCc3ccccc32)cc1)c1ccc2c(c1)OCO2 | -5 | 37* | -2 | -9 | -2.3 | 25
O=C1CCCCC(=O)N(c2ccccc2)c2ccccc21 | 3 | 32* | 1 | 7 | 1.3 | -5
COc1ccc(C(=O)Nc2oc(-c3ccccc3)c(-c3ccccc3)c2C#N)cc1 | -17 | 22 | 7 | -17 | -2.9 | x
CCOC(=O)C(=Cc1ccc(F)cc1)C(=O)OCC | 4 | 9 | x | 4 | x | x
CCOC(=O)N1CCN(C(=S)NCCOC)CC1 | 1 | -2 | 8 | -5 | 2.1 | x
O=C(OCCN1CCN(c2ncc(C(F)(F)F)cc2Cl)CC1)c1ccc(Cl)cc1 | -2 | 31* | x | 16 | 0.66 | x
CNC(=O)CC1C(=O)N(C)C(=S)N1NC(=O)c1ccc(Cl)cc1 (stereo not drawn) | 1 | 4 | 5 | 2 | 0.27 | x
O=S(=O)(c1ccc(Cl)cc1)N1CCCC1c1nc(-c2cccc(Cl)c2)no1 (stereo not drawn) | -4 | 33* | x | 1 | -0.39 | x
CC1CN(C(=O)Nc2ccc3c(c2)OCO3)CC(C)O1 (stereo not drawn) | 0 | 19 | 0 | 4 | -0.62 | x
COc1ccc(CN(CC2CCCO2)C(=O)CN2C(=O)C(C)Oc3ccc(C)cc32)cc1OC (stereo not drawn) | x | x | 3 | x | 1 | x
Cc1ccc(NS(=O)(=O)c2ccc(OCC(=O)N3CCOCC3)cc2)cc1 | 7 | 33* | 4 | 2 | 0.56 | x
O=C(Nc1nccs1)C(NS(=O)(=O)c1ccc(Br)s1)c1ccccc1 (stereo not drawn) | -4 | 9 | 3 | 10 | -1.9 | 61*
CCOc1ccc(OCC)c(NC(=O)C2CCCN2S(=O)(=O)c2cccc3cccnc23)c1 (stereo not drawn) | -5 | 27 | 8 | 6 | x | 19
COCC(COCCCNC(=O)Nc1ccc(Br)cc1)OC (stereo not drawn) | -17 | 3 | 4 | 11 | 2.1 | -2
CC(C)N1CC(C(=O)Nc2nc3ccccc3s2)CC1=O (stereo not drawn) | -3 | 4 | 8 | 2 | -0.04 | 1
CC1=NN(/C(=N\c2nnc(C)s2)Nc2ccc(C(C)(C)C)cc2)[C@H](c2ccc(C)cc2)S1 | x | x | 5 | x | -0.61 | x
O=C(NCCN1C(=O)CCC1=O)c1ccncc1 | -2 | 4 | 4 | 18 | -0.22 | -17
CC(C)c1ccc2c(c1)C(c1ccc(N3CCOCC3)cc1)=NNC(c1cccs1)=N2 | -12 | 42* | x | -1 | -0.51 | x
O=C(N1CCN(c2cccc(Cl)c2)CC1)C1(S(=O)(=O)c2ccc(Cl)cc2)CC1 | -7 | 90* | 4 | 80* | 1.1 | x
CCC(CC)C(=O)NC12CC3CC(CC(C3)C1)C2 | -21 | 7 | 3 | -1 | -0.41 | x
Cc1ccc(Nc2cc(C)nn2-c2nc(C)cc(C)n2)cc1 | -5 | 39* | 3 | -4 | -0.83 | 13
O=C(c1cc(Cl)ccc1Cl)N1CCOCC1 | 4 | 12 | 4 | 1 | 0.83 | -2
CCOC(=O)c1cn(-c2nc(-c3ccc(Cl)cc3)cs2)c2c(F)c(N3CC(C)OC(C)C3)c(F)cc2c1=O (stereo not drawn) | -5 | 5 | x | 6 | x | x
Cc1cccc(N2CCN(C(=O)Cc3ccc(Br)cc3)CC2)c1C | -5 | 46* | 3 | 18 | -0.76 | x
Cc1cc(C)c2nc(C(F)(F)F)nc(NCCCN3CCOCC3)c2c1 | 5 | 30 | 4 | 41* | -1.9 | x
SMILES | Ecoli WT expand | PostGolgi ctrl | Calb biofilm kill | PostGolgi yeast | Pyk2 oligo antag | tolC growth inh
COCCN1CSC(=S)N(Cc2ccco2)C1 | 62* | 0 | 3 | 8 | 0.81 | 17
c1csc(C2Nc3cccc4cccc(c34)N2)c1 | -6 | 32* | x | -10 | -0.88 | x
C=CCn1c(SCc2nc(N)nc(N(C)C)n2)nnc1-c1cccnc1 | -7 | 33* | 1 | -3 | 0.09 | -17
CCc1ccccc1NC(=S)N1CCC(C(=O)c2ccc(F)cc2)CC1 | 1 | 2 | x | 3 | -0.04 | x
CCOC(=O)C(Cc1ccccc1)NC(=O)CCc1c(C)nc2nc(C)nn2c1C (stereo not drawn) | 1 | 15 | 8 | 10 | 1.1 | x
CCOC(=O)c1ccc(NC(=O)CSc2nnc(CNc3ccc(OC)cc3)n2C)cc1 | -2 | 10 | 7 | 9 | 2 | 5
